The source made the active and inactive calls. The calls are words filed in the database; no cut-off is given here.
How the values were obtained:
[1] = target: T1, Sialic acid-binding Ig-like lectin 7 (Homo sapiens, UniProt Q9Y286); assay: Binding affinity to human IgG1-fused Siglec-7-Fc assessed as inhibition of Siglec-7-Fc binding to RBC preincubated for 10 mins followed by RBC addition measured after 20 mins by FACS analysis relative to sodium (4S,5R,6R)-5-acetamido-4-hydroxy-2-methoxy-6-((1R,2R)-1,2,3 trihydroxypropyl)tetrahydro-2H-pyran-2-carboxylate
In short: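 RBC flow-cytometry competition as above: Siglec-7-Fc 0.2 μg/mL with ligand 10 min at RT, then RBCs 20 min on ice, detected by anti-Fc-biotin/streptavidin-PE MFI. The reference ligand α-Me Neu5Ac is run in the same test. Relative inhibitory potency is calculated intra-test against it to offset inter-test variation from fresh RBCs.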

[2] = target: T1, Sialic acid-binding Ig-like lectin 7; assay: Binding affinity to human IgG1-fused Siglec-7-Fc assessed as inhibition of Siglec-7-Fc binding to RBC preincubated for 10 mins followed by RBC addition measured after 20 mins by FACS analysis
In short: (§1)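 Siglec-7-Fc (human IgG1 fusion), 0.2 μg/mL, premixed 10 min at RT in PBS with inhibitor dilution series. The mix is then added to pelleted freshly isolated human RBCs (0.1% suspension) for 20 min on ice. Bound Fc is detected with biotin goat anti-human Fc (10 μg/mL) and streptavidin-PE, then formaldehyde-fixed and read by flow cytometry. % inhibition is from MFI, with unstained RBCs as 100% and no inhibitor as 0%. IC50 derived.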

[3] = target: T1, Sialic acid-binding Ig-like lectin 7; assay: Binding affinity to human IgG1-fused Siglec-7-Fc measured after 2.5 hrs by ELISA
In short: (§2)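 Streptavidin-coated plates carry 4 μg/mL biotinylated 6′sialyl-N-acetyllactosamine-polyacrylamide and are BSA-blocked. Ligand 10-fold dilutions (1 mM to 1 × 10⁻⁵ mM, PBS) and hSiglec7-Fc precomplexed with AP anti-human IgG are added for 2.5 h at 37 °C. Plates are developed with p-nitrophenyl phosphate (pH 9.8) and read at 405 nm for IC50. 3′- and 6′-sialyllactose serve as references for relative potency.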

[4] = target: T1, Sialic acid-binding Ig-like lectin 7; assay: Binding affinity to human IgG1-fused Siglec-7-Fc measured after 2.5 hrs by ELISA relative to 3'sialyllactose; in short: as §2
[5] = target: T1, Sialic acid-binding Ig-like lectin 7; assay: Ratio of 3'sialyllactose Kd to relative inhibitory potency of test compound for human IgG1-fused Siglec-7-Fc by ELISA
In short: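 The Kd value is extrapolated by dividing the known Kd of 3′sialyllactose by the ELISA relative inhibitory potency. The ELISA uses plate-bound 6′sialyl-LacNAc-polyacrylamide with AP-precomplexed Siglec-7-Fc, 2.5 h at 37 °C, read at 405 nm.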

[6] = target: Sialic acid-binding Ig-like lectin 9 (Homo sapiens) (UniProt Q9Y336); assay: Binding affinity to human IgG1-fused Siglec-9-Fc assessed as inhibition of Siglec-9-Fc binding to K562 cells preincubated for 10 mins followed by K562 cell addition measured after 20 mins by FACS analysis
In short: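 Human IgG1-fused Siglec-9-Fc is preincubated with inhibitor dilutions, then co-incubated with K562 cells instead of RBCs. Later steps follow the RBC assay: anti-Fc-biotin and streptavidin-PE detection, fixation, and flow cytometry. Inhibition is calculated from MFI as for RBCs. At least three independent experiments.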

[7] = Cytotoxicity against human NK cells assessed as viable cells up to 10 mM; type: cell-based; conditions: nk cell
In short: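 Human NK cells are isolated by negative selection from PBMCs and prestimulated 24 h with 100 IU/mL IL-2. They are then incubated 24 h with the Siglec-7 inhibitor at concentrations up to 10 mM. Viability is assessed by live–dead staining and flow cytometry.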

[8] = system: K562; assay: Cytotoxicity against human K562 cells assessed as viable cells; type: cell-based
[9] = Cytotoxicity against human MEL1106 cells assessed as viable cells; type: cell-based
[10] = target: T1, Sialic acid-binding Ig-like lectin 7; assay: Binding affinity to human IgG1-fused Siglec-7-Fc; in short: as §1

T1 sequence (Q9Y286 whole entry, the tested form may be a part): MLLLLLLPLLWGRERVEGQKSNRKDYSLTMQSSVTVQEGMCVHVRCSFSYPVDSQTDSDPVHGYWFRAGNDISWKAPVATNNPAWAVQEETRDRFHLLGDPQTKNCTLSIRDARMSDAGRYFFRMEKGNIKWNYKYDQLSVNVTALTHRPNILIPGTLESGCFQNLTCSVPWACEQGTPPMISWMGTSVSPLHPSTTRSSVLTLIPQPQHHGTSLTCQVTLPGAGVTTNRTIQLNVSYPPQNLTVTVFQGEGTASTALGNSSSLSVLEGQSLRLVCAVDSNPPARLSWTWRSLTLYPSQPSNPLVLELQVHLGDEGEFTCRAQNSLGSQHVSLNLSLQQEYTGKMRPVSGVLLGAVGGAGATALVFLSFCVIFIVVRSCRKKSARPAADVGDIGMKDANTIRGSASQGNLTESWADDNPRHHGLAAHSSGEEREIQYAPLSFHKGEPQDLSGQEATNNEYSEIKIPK
Sequence of Sialic acid-binding Ig-like lectin 9 (Homo sapiens) (Q9Y336 whole entry, the tested form may be a part): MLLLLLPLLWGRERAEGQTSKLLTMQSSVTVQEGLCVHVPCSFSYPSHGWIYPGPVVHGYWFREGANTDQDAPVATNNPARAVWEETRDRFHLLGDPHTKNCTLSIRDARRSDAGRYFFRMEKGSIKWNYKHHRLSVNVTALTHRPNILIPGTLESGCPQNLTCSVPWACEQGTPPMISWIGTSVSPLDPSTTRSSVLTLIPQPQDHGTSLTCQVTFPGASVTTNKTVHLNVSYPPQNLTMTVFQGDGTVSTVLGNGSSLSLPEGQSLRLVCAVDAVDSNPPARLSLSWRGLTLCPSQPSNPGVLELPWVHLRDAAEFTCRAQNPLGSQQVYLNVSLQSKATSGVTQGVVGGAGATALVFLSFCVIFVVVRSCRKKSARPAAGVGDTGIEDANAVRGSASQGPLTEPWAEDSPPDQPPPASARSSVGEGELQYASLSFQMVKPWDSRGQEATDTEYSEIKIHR

COC1(C(=O)O)C[C@H](O)[C@@H](NC(C)=O)[C@H]([C@H](O)[C@H](O)CNC(=O)CC23CC4CC(CC(C4)C2)C3)O1 (some centres undefined)
fold change (FC) [1]: < 1.5

CC(=O)N[C@H]1[C@H]([C@H](O)[C@@H](C)O)O[C@@](OCCCn2cc(-c3ccc(-c4ccccc4)cc3)nn2)(C(=O)O)C[C@@H]1O
fold change (FC) [1]: 0.15

CC(=O)NC[C@@H](O)[C@@H](O)[C@@H]1O[C@@](OCCCn2cc(-c3ccc(-c4ccccc4)cc3)nn2)(C(=O)O)C[C@H](O)[C@H]1NC(C)=O
fold change (FC) [1]: 0.73

COC1(C(=O)O)C[C@H](O)[C@@H](NC(C)=O)[C@H]([C@H](O)[C@H](O)CNC(=O)C(=O)Nc2ccccc2)O1 (some centres undefined)
fold change (FC) [1]: 58

COC1(C(=O)O)C[C@H](O)[C@@H](NC(C)=O)[C@H]([C@H](O)[C@H](O)CNC(=O)C(N)=O)O1 (some centres undefined)
fold change (FC) [1]: 4.1

COC1(C(=O)O)C[C@H](O)[C@@H](NC(C)=O)[C@H]([C@H](O)[C@H](O)CNC(=O)Cc2ccc3ccccc3c2)O1 (some centres undefined)
fold change (FC) [1]: 8.2

CC(=O)N[C@H]1[C@H]([C@H](O)[C@H](O)CNS(=O)(=O)O)O[C@@](OCCCn2cc(-c3ccc(-c4ccccc4)cc3)nn2)(C(=O)O)C[C@@H]1O
fold change (FC) [1]: 33

CC(=O)N[C@H]1[C@H]([C@H](O)[C@H](O)CNCc2ccccc2)O[C@@](OCCCn2cc(-c3ccc(-c4ccccc4)cc3)nn2)(C(=O)O)C[C@@H]1O
fold change (FC) [1]: < 0.5

CC(=O)N[C@H]1[C@H]([C@H](O)[C@H](O)CNC(=O)C(=O)Nc2ccccc2)O[C@@](OCCCn2cc(-c3ccc(-c4ccccc4)cc3)nn2)(C(=O)O)C[C@@H]1O
fold change (FC) [1]: 6.8

CCCNC[C@@H](O)[C@@H](O)[C@@H]1O[C@@](OCCCn2cc(-c3ccc(-c4ccccc4)cc3)nn2)(C(=O)O)C[C@H](O)[C@H]1NC(C)=O
fold change (FC) [1]: < 0.5

CC(=O)N[C@H]1[C@H]([C@H](O)[C@H](O)CNC(=O)Cc2ccccc2)O[C@@](OCCCn2cc(-c3ccc(-c4ccccc4)cc3)nn2)(C(=O)O)C[C@@H]1O
fold change (FC) [1]: 0.6

CC(=O)N[C@H]1[C@H]([C@H](O)[C@H](O)CNS(N)(=O)=O)O[C@@](OCCCn2cc(-c3ccc(-c4ccccc4)cc3)nn2)(C(=O)O)C[C@@H]1O
fold change (FC) [1]: 0.45

CC(=O)N[C@H]1[C@H]([C@H](O)[C@H](O)CN)O[C@@](OCCCn2cc(-c3ccc(-c4ccccc4)cc3)nn2)(C(=O)O)C[C@@H]1O
fold change (FC) [1]: 0.24

COC1(C(=O)O)C[C@H](O)[C@@H](NC(C)=O)[C@H]([C@H](O)[C@H](O)CNC(=O)c2ccc(-c3ccccc3)cc2)O1 (some centres undefined)
fold change (FC) [1]: < 1.5

COC1(C(=O)O)C[C@H](O)[C@@H](NC(C)=O)[C@H]([C@H](O)[C@H](O)CNC(=O)Nc2ccccc2)O1 (some centres undefined)
fold change (FC) [1]: < 1

CCS(=O)(=O)NC[C@@H](O)[C@@H](O)[C@@H]1O[C@@](OCCCn2cc(-c3ccc(-c4ccccc4)cc3)nn2)(C(=O)O)C[C@H](O)[C@H]1NC(C)=O
fold change (FC) [1]: 5210
IC50 [2]: 1.6 µM
IC50 [3]: 230 µM
fold change (FC) [4]: 161
Ratio [5]: 4.2

COC1(C(=O)O)C[C@H](O)[C@@H](NC(C)=O)[C@H]([C@H](O)[C@H](O)CNC(=O)Cc2ccc(-c3ccccc3)cc2)O1 (some centres undefined)
fold change (FC) [1]: 4.5

CC(=O)N[C@H]1[C@H]([C@H](O)[C@H](O)CNS(C)(=O)=O)O[C@@](OCCCn2cc(-c3ccc(-c4ccccc4)cc3)nn2)(C(=O)[O-])C[C@@H]1O.[Na+]
fold change (FC) [1]: 3120
IC50 [2]: 2.6 µM
inhibition [6]: Active
IC50 [3]: 260 µM
fold change (FC) [4]: 141
Activity [7]: Non-Toxic
Activity [8]: Non-Toxic
Ratio [5]: 4.8
Activity [9]: Non-Toxic

CCCS(=O)(=O)NC[C@@H](O)[C@@H](O)[C@@H]1O[C@@](OCCCn2cc(-c3ccc(-c4ccccc4)cc3)nn2)(C(=O)O)C[C@H](O)[C@H]1NC(C)=O
fold change (FC) [1]: 0.33

CC(=O)N[C@H]1[C@H]([C@H](O)[C@H](O)CO)O[C@@](O[C@H]2[C@@H](O)[C@@H](CO)O[C@@H](O[C@H]3[C@H](O)[C@@H](O)[C@H](O)O[C@@H]3CO)[C@@H]2O)(C(=O)O)C[C@@H]1O
IC50 [3]: 36900 µM
Kd [10]: 680 µM

CCCCS(=O)(=O)NC[C@@H](O)[C@@H](O)[C@@H]1O[C@@](OCCCn2cc(-c3ccc(-c4ccccc4)cc3)nn2)(C(=O)O)C[C@H](O)[C@H]1NC(C)=O
fold change (FC) [1]: 0.16

CC(=O)N[C@H]1[C@H]([C@H](O)[C@H](O)CNC(=O)C(N)=O)O[C@@](OCCCn2cc(-c3ccc(-c4ccccc4)cc3)nn2)(C(=O)O)C[C@@H]1O
fold change (FC) [1]: 3.5

COC1(C(=O)O)C[C@H](O)[C@@H](NC(C)=O)[C@H]([C@H](O)[C@H](O)CNC(=O)Cc2cccc3ccccc23)O1 (some centres undefined)
fold change (FC) [1]: < 1.5

CC(=O)N[C@H]1[C@H]([C@H](O)[C@H](O)CNS(=O)(=O)NS(N)(=O)=O)O[C@@](OCCCn2cc(-c3ccc(-c4ccccc4)cc3)nn2)(C(=O)O)C[C@@H]1O
fold change (FC) [1]: 1

CC(=O)N[C@H]1[C@H]([C@H](O)[C@H](O)CNS(=O)(=O)NC(=O)OCc2ccccc2)O[C@@](OCCCn2cc(-c3ccc(-c4ccccc4)cc3)nn2)(C(=O)O)C[C@@H]1O
fold change (FC) [1]: 0.27

CC(=O)N[C@H]1[C@H]([C@H](O)[C@H](O)CO)O[C@@](OCCCn2cc(-c3ccc(-c4ccccc4)cc3)nn2)(C(=O)O)C[C@@H]1O
fold change (FC) [1]: 152
IC50 [2]: 53 µM

CC(=O)N[C@H]1[C@H]([C@H](O)[C@H](O)CO)O[C@@](OC[C@H]2O[C@@H](O[C@H]3[C@H](O)[C@@H](O)[C@H](O)O[C@@H]3CO)[C@H](O)[C@@H](O)[C@H]2O)(C(=O)O)C[C@@H]1O
IC50 [3]: 25600 µM
fold change (FC) [4]: 1.4
Kd [10]: 240 µM

CC(=O)N[C@H]1[C@H]([C@H](O)[C@H](O)CNS(=O)(=O)C(F)(F)F)O[C@@](OCCCn2cc(-c3ccc(-c4ccccc4)cc3)nn2)(C(=O)O)C[C@@H]1O
fold change (FC) [1]: 0.41

COC1(C(=O)O)C[C@H](O)[C@@H](NC(C)=O)[C@H]([C@H](O)[C@H](O)CNC(=O)Cc2ccccc2)O1 (some centres undefined)
fold change (FC) [1]: 10

CC(=O)N[C@H]1[C@H]([C@H](O)[C@H](O)CNc2c(O)c(=O)c2=O)O[C@@](OCCCn2cc(-c3ccc(-c4ccccc4)cc3)nn2)(C(=O)O)C[C@@H]1O
fold change (FC) [1]: 0.28

CC(=O)N[C@H]1[C@H]([C@H](O)[C@H](O)CNC(=O)C(=O)O)O[C@@](OCCCn2cc(-c3ccc(-c4ccccc4)cc3)nn2)(C(=O)O)C[C@@H]1O
fold change (FC) [1]: 3.6

CC(=O)N[C@H]1[C@H]([C@H](O)[C@H](O)CS)O[C@@](OCCCn2cc(-c3ccc(-c4ccccc4)cc3)nn2)(C(=O)O)C[C@@H]1O
fold change (FC) [1]: 0.52

CC(=O)N[C@H]1[C@H]([C@H](O)[C@H](O)CNS(=O)(=O)c2cccc3c(N(C)C)cccc23)O[C@@](OCCCn2cc(-c3ccc(-c4ccccc4)cc3)nn2)(C(=O)O)C[C@@H]1O
fold change (FC) [1]: 0.09

CC(=O)N[C@H]1[C@H]([C@H](O)[C@H](O)CNS(=O)(=O)c2ccccc2)O[C@@](OCCCn2cc(-c3ccc(-c4ccccc4)cc3)nn2)(C(=O)O)C[C@@H]1O
fold change (FC) [1]: 0.49

COC1(C(=O)O)C[C@H](O)[C@@H](NC(C)=O)[C@H]([C@H](O)[C@H](O)CNC(=O)c2ccccc2)O1 (some centres undefined)
fold change (FC) [1]: < 1.5

COC1(C(=O)O)C[C@H](O)[C@@H](NC(C)=O)[C@H]([C@H](O)[C@H](O)CNC(=O)CC2CCCCC2)O1 (some centres undefined)
fold change (FC) [1]: < 1.5

COC1(C(=O)O)C[C@H](O)[C@@H](NC(C)=O)[C@H]([C@H](O)[C@H](O)CO)O1 (some centres undefined)
IC50 [2]: 8070 µM

CC(=O)N[C@H]1[C@H]([C@H](O)[C@H](O)CNS(=O)(=O)Cc2ccccc2)O[C@@](OCCCn2cc(-c3ccc(-c4ccccc4)cc3)nn2)(C(=O)O)C[C@@H]1O
fold change (FC) [1]: 0.17

— ChEMBL document CHEMBL3992537, “Design, Synthesis, and Biological Evaluation of Small, High-Affinity Siglec-7 Ligands: Toward Novel Inhibitors of Cancer Immune Evasion” (J Med Chem, 2017)
